Experimental data: ChEMBL document CHEMBL1124238, “Methotrexate analogues. 32. Chain extension, alpha-carboxyl deletion, and gamma-carboxyl replacement by sulfonate and phosphonate: effect on enzyme binding and cell-growth inhibition” (J Med Chem, 1988)
One block for each molecule: values may come before it.

Key:
Dihydrofolate reductase = biological target: T1, Dihydrofolate reductase (Mus musculus, UniProt P00375); experiment: Inhibition of dihydrofolate reductase (DHFR) in mouse L1210 leukemia cells; type: cell-based
T1 sequence (P00375 whole entry): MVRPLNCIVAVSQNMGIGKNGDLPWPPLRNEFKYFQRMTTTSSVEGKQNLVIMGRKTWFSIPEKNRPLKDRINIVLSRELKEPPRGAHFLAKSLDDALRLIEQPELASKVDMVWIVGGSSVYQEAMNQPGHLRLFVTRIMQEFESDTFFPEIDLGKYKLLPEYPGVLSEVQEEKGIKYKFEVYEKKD

Mus musculus = species on record: Mus musculus; experiment: (§1) Inhibition of Folyl-polyglutamate synthase from mouse liver; settings: concentration not given here
Summary of the method: (§2)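 Partially purified mouse liver enzyme, run at 37 °C for 1 h in Tris buffer pH 8.6 with 20 mM α-thioglycerol. The mixture held 1 mM [3H]-L-glutamic acid, 500 μM folic acid and 500 μM inhibitor. Activity is expressed as percent of untreated control. Ki,s comes from a slope replot of double-reciprocal 1/V versus 1/S plots, and was not determined where inhibition was below 30%.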

[1] = as §1; summary of the method: as §2
L1210 [2] = experiment: Inhibition of cell growth against cultured L1210 leukemia cells in mouse; type: functional, cell-based
L1210 ( R81) = experiment: (§3) Inhibition of cell growth against highly MTX- and AMT-resistant mutant L1210/R81; type: functional, cell-based; settings: Mus musculus
[3] = tested on: Folylpolyglutamate synthase (Mus musculus); experiment: Inhibition of Folyl-polyglutamate synthase from mouse liver; set-up: concentration or dose not given beside the values; settings: concentration not given here
L1210 [4] = experiment: as §3; type: functional, cell-based; settings: Mus musculus

- IC50 (Dihydrofolate reductase): 67 nM
- inhibition (Mus musculus): 44%
- Ki [1]: 155000 nM
- IC50 (L1210 [2]): 130 nM
- IC50 (L1210 ( R81)): > 280000 nM
SMILES: Nc1nc(N)c2nc(CNc3ccc(C(=O)NC(CCCCP(=O)(O)O)C(=O)O)cc3)cnc2n1 (stereo not given)

- IC50 (Dihydrofolate reductase): 83 nM
- inhibition (Mus musculus): 52%
- Ki [1]: 124000 nM
- IC50 (L1210 [2]): 120 nM
- IC50 (L1210 ( R81)): > 460000 nM
SMILES: Nc1nc(N)c2nc(CNc3ccc(C(=O)NC(CCCP(=O)(O)O)C(=O)O)cc3)cnc2n1 (stereo not given)

- inhibition [3]: 22%
SMILES: CN(Cc1cnc2nc(N)nc(N)c2n1)c1ccc(C(=O)NCCP(=O)(O)O)cc1

- inhibition [3]: 9%
SMILES: CCOP(=O)(O)CCCNC(=O)c1ccc(N(C)Cc2cnc3nc(N)nc(N)c3n2)cc1

- inhibition [3]: 26%
SMILES: CN(Cc1cnc2nc(N)nc(N)c2n1)c1ccc(C(=O)NCCCCS(=O)(=O)O)cc1

- IC50 (Dihydrofolate reductase): 550 nM
- inhibition (Mus musculus): 22%
- Ki [1]: 900000 nM
- IC50 (L1210 [2]): 250 nM
- IC50 (L1210 [4]): 390000 nM
SMILES: Nc1nc(N)c2nc(CNc3ccc(C(=O)NC(CP(=O)(O)O)C(=O)O)cc3)cnc2n1 (stereo not given)

- inhibition [3]: 19%
SMILES: CN(Cc1cnc2nc(N)nc(N)c2n1)c1ccc(C(=O)NCS(=O)(=O)O)cc1

- inhibition [3]: 22%
SMILES: CN(Cc1cnc2nc(N)nc(N)c2n1)c1ccc(C(=O)NCCS(=O)(=O)O)cc1

- inhibition [3]: 16%
SMILES: CN(Cc1cnc2nc(N)nc(N)c2n1)c1ccc(C(=O)NCCCP(=O)(O)O)cc1

- inhibition [3]: 77%
SMILES: Nc1nc(N)c2nc(CNc3ccc(C(=O)NC(CCS(=O)(=O)O)C(=O)O)cc3)cnc2n1 (stereo not given)

- inhibition [3]: 59%
SMILES: CN(Cc1cnc2nc(N)nc(N)c2n1)c1ccc(C(=O)NC(CCS(=O)(=O)O)C(=O)O)cc1 (stereo not given)

- IC50 (Dihydrofolate reductase): 63 nM
- inhibition (Mus musculus): 100%
- Ki [1]: 8400 nM
- IC50 (L1210 [2]): 67 nM
- IC50 (L1210 ( R81)): 240000 nM
SMILES: Nc1nc(N)c2nc(CNc3ccc(C(=O)NC(CCP(=O)(O)O)C(=O)O)cc3)cnc2n1 (stereo not given)

- inhibition [3]: 18%
SMILES: CN(Cc1cnc2nc(N)nc(N)c2n1)c1ccc(C(=O)NCCCS(=O)(=O)O)cc1

- inhibition [3]: 53%
SMILES: CN(Cc1cnc2nc(N)nc(N)c2n1)c1ccc(C(=O)NC(CCP(=O)(O)O)C(=O)O)cc1 (stereo not given)
